INS promoter act = TRM-6 insulin promoter activation | TRM-6 cells, insulin promoter eGFP reporter, imaging; plate-scaled: unstimulated 0, stimulated control 100 | activation, % at 2 µM | hit rate 0.81% among 130,000 | AID 1296;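 active means activation at 2 µM above a set limit, confirmed on inspection of the cell images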;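 further: share of cells whose green reporter signal exceeds an intensity cutoff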
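Test system: human fetal islet-derived TRM-6 cells with tamoxifen-inducible insulin promoter–eGFP reporter; schedule: overnight tamoxifen, then two-day compound incubation at 37 °C; measured by: high-content imaging of fixed cells with Hoechst nuclear stain; evaluation: percent cells above green-intensity threshold, converted to percent activation versus plate controls; control set: stimulated and unstimulated wells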
The depositor's hits bear a star; [ ] = dose if it differs, or a comment. This excerpt belongs to a sample that is enriched for hits.

SMILES	INS promoter act
CCOC(=O)C1CN(S(=O)(=O)c2cccc(C(F)(F)F)c2)c2cc(CC(=O)OC)ccc2O1 (stereo unspecified)	-6.7
Cc1nn(-c2ccccc2)c(C)c1/C=N/NC(=O)CSc1nnc(SCc2ccccc2Cl)s1	166.7
O=C(NCc1ccccc1)Nc1cccn(Cc2ccccc2Cl)c1=O	-5.3
O=C(Cn1c(=O)oc2ccccc21)c1ccccc1	-72.6
C/C(Nc1ccccc1)=C(/C#N)C(N)=O	0.0
Cc1cc(C)c(NC(=O)C2CCN(c3cnccn3)CC2)c(C)c1	481.3*
COc1cccc(CNC(=O)CSc2ccc(-c3ccncc3)nn2)c1	0.0
Cn1nc(C(F)(F)F)c(C(=O)Nc2ccc(F)cc2F)c1Sc1ccc(C(F)(F)F)cc1	-3.1
CN(CCc1ccccn1)C(=S)NC(=O)c1ccco1	0.0
CN1C(=O)CC(C(=O)O)SC1=Nc1cccc(C(F)(F)F)c1 (stereo unspecified)	30.0
COc1cc(NC(=O)CSCC(=O)Nc2cccc(C(F)(F)F)c2)c(Cl)cc1Cl	-8.8
COCc1cc(C)n(CC(=O)OC)c(=O)c1C#N	0.0
COc1ccc(C(NC(=O)C(C)(C)C)NC(=O)C(C)(C)C)cc1	95.0*
CCOC(=O)C(=O)c1c(-c2ccccc2)nc2ccccn12	450.0*
CCOc1ccc(N(C(=O)c2cc3ccccc3oc2=O)C2C=CS(=O)(=O)C2)cc1 (stereo unspecified)	-8.3
Nc1ccc2c3c(cccc13)C(=O)N(c1ccccc1)C2=O	164.7
CCNc1c(NC(C)=O)c(=O)oc2ccccc12	200.0*
O=C(NCC1CCCO1)C1c2ccccc2C(=O)N1C1CCCCCCC1 (stereo unspecified)	0.0
c1ccc(CSc2ccc(-c3cccnc3)nn2)cc1	0.0
Cc1ccc(S(=O)(=O)N2CCC(C(=O)NCc3ccccc3Cl)CC2)cc1	91.4*
CCCc1cc(=O)oc2cc(OCC(=O)Nc3cc(C)on3)ccc12	7.1
CCCC(=O)Nc1ccc(C(=O)N2CCCC2)cc1	-2.6
COc1ccc(/C(=C/c2ccc(OC(F)F)c(OC)c2)C(=O)O)cc1OC	-7.4
O=c1c2ccccc2oc2nc3ccn(Cc4ccncc4)c(=O)c3cc12	-6.7
CC(=O)Nc1sc(/C(C#N)=C/c2ccc(Cl)c(Cl)c2)nc1-c1ccc(C)cc1	222.6*
SMILES	INS promoter act
CC(C)c1cc(C(F)(F)F)n2nc(C(=O)Nc3ccc4c(c3)OCO4)cc2n1	-3.2
CCN1C(=O)CC(N2CCN(c3cccc(OC)c3)CC2)C1=O (stereo unspecified)	0.0
CC(=O)C(CC(=O)N1CCCc2ccccc21)C(=O)Nc1ccc(F)cc1 (stereo unspecified)	0.0
c1ccc2c(CSCCc3ccncc3)cccc2c1	-4.7
O=c1[nH]c(CS(=O)(=O)c2ccccc2)nc2ccccc12	5.6
O=C(CCc1nnc(Cc2ccc3c(c2)OCO3)o1)NCc1nc2ccccc2s1	-78.3
Cc1cc(NCCO)c2ccccc2n1	-5.4
CCC(C)(C)NC(=O)C(c1cccn1C)N(C(=O)Cn1nnc2ccccc21)c1ccc(OC)cc1 (stereo unspecified)	150.0*
Cc1cc(C)n(-c2nc(Nc3ccccc3)nc(-n3nc(C)cc3C)n2)n1	-5.7
O=c1c2ccccc2nc2c3ccccc3c(NCCN3CCOCC3)nn12	8.6
COc1ccc(NC2=C(C(C)=O)C(c3ccc(OC)cc3)C(C(C)=O)C(C)(O)C2)cc1 (stereo unspecified)	316.7*
Cc1ccc(OCCn2c(=S)[nH]c3c(N)ncnc32)cc1	6.7
COc1cccc(NC(=O)CSc2nnc(-c3ccoc3C)n2CC2CCCO2)c1 (stereo unspecified)	5.6
CC1(C)CC(=O)/C(=C(\O)CCCN2C(=O)c3ccccc3C2=O)C(=NCCO)C1	0.0
O=C(N/C(=C/c1cccnc1)C(=O)N1CCOCC1)c1ccccc1Br	2.9
CCOc1ccc(N2C(=O)C3C(c4ccccc4F)NN(C(=O)c4ccc(C)cc4)C3C2=O)cc1 (stereo unspecified)	242.9
Cc1ccc(S(=O)(=O)N2CCOCC2)cc1NC(=O)Cn1ccsc1=N	-5.4
COc1ccc(NC(=S)Nn2cnnc2)cc1OC	-5.3
O=C(O[C@@H]1OC2COC(=O)c3cc(O)c(O)c(O)c3-c3c(cc(O)c(O)c3O)C(=O)O[C@@H]([C@H]1O)[C@@H]2O)c1cc(O)c(O)c(O)c1	4.8
Cc1ccc(-c2nn(-c3cc(Cl)ccc3[N+](=O)[O-])c(=O)c3ccccc23)cc1	2.2
Cc1ccc(N(C(=O)CCl)C(C(=O)NC2CCCCC2)c2cccnc2)cc1C (stereo unspecified)	163.2
Cc1nn(-c2ccccc2)c(C)c1/C=N/NC(=O)c1cc(-c2ccccc2)n[nH]1	125.0*
COCCn1c(=S)[nH]c2cc(OC)c(OC)cc2c1=O	4.8
C/C(=N/NC(=O)c1cc(O)c(O)c(O)c1)c1ccc([N+](=O)[O-])cc1	-9.1
O=C(Nc1ccc(C(F)(F)F)cc1)c1cc(S(=O)(=O)NCC2COc3ccccc3O2)ccc1F (stereo unspecified)	-6.7
SMILES	INS promoter act
Cn1ccc(C(=O)OCC(=O)Nc2cccc3ccccc23)n1	-6.7
Cc1nn(C)c(C)c1CNC(=O)c1cc2n(n1)C(C(F)(F)F)CC(c1cccs1)N2 (stereo unspecified)	278.9
COC(=O)c1ccccc1N1C(=O)C2C(C1=O)[C@H]1C=C[C@@H]2C1 (stereo partly specified)	-75.0
NC(=O)C1(N2CCCCC2)CCN(C(=O)CSc2nc3ccccc3o2)CC1	0.0
O=C(/C=C/c1cccc([N+](=O)[O-])c1)NCCN1CCOCC1	6.8
CCOC(=O)/C(=C/C=C1\Sc2cc(OCC)c(OCC)cc2N1CC)C(C)=O	669.2*[fluoresces]
COc1ccc(/C=C2/C(=O)N(c3nc4ccccc4s3)N=C2CSc2ccc(Cl)cc2)cc1	-7.1
O=C(c1ccco1)N1CCN(c2ccc(Cl)c(Cl)c2)CC1	0.0
CCSc1nnc(-c2cc(Br)ccc2N=Cc2c(C)[nH]n(-c3ccccc3)c2=O)c(=O)[nH]1	356.3*
CC(C)c1cccc(C(C)C)c1NC(=O)Cn1c(=O)cnc2ccccc21	8.1
CN(CCO)c1c2c(nc3cc(-c4cccc(F)c4)nn13)CCCC2	94.6*
C=CCn1c(NCc2ccc(N(C)C)cc2)nc2ccccc21	0.0
O=c1cc(CS(=O)(=O)c2ccccc2)nc(-c2ccncc2)[nH]1	331.3*
O=C(c1ccccc1)c1nc2ccccc2n(CCCn2c(=O)c(C(=O)c3ccccc3)nc3ccccc32)c1=O	-8.1
O=C(CN1C(=O)CNC1=O)Nc1cccc(C(F)(F)F)c1	0.0
Cc1ccc(S(=O)(=O)CCC(=O)N2CCN(c3ccc(Cl)cc3)CC2)cc1	2.3
COc1cc(C(=O)Oc2cc(C)cc(C)c2)cc(OC)c1OC	607.1*
O=C(NN1CCOCC1)C12CC3CC(CC(C3)C1)C2	-3.7
CCOC(=O)N1CCC(N(CCN(C)C)C(=S)Nc2ccc(OCC)cc2)CC1	9.1
O=C(c1ccccc1)N1CCc2ccccc21	0.0
CCN(CC)C(=O)C12CC3CC(CC(Br)(C3)C1)C2	-2.9
O=C(CSc1nc2ccccc2c(=O)n1-c1ccccc1Cl)Nc1cccc(S(=O)(=O)N2CCOCC2)c1	-7.7
COc1ccc(NC(=O)CC2C(=O)N(C)C(=S)N2CCc2ccccc2)cc1 (stereo unspecified)	-7.1
CC(C(=O)Nc1cccc(Br)c1)c1ccc([N+](=O)[O-])cc1 (stereo unspecified)	-6.9
Cc1ccccc1CSc1nccn1-c1ccccc1	-2.7
COc1cc(C(=O)NCc2nnc(SCC(=O)Nc3nc4ccccc4s3)o2)cc(OC)c1OC	3.7
O=C(N/C(=C\c1ccc([N+](=O)[O-])cc1)C(=O)N1CCCCC1)c1ccccc1Br	8.3
CCCCC/C(=N\NC(=O)CCC(=O)NCc1ccccc1)c1ccccc1	371.4*
Cc1cc(NC(=O)C(=O)NCCN2CCN(S(C)(=O)=O)CC2)ccc1Br	-5.6
O=c1c2ccccc2nc2n1CC/C2=C/N1CCN(c2cccc(C(F)(F)F)c2)CC1	-6.1

High-throughput results as filed in PubChem BioAssay.
